From ChEMBL document CHEMBL1139309, “Novel fluorinated pseudopeptides as proteasome inhibitors” (Bioorg Med Chem Lett, 2009)
Calls of active or inactive are those of the source. The rule behind the calls is not given here.

Assays:
[1] = target: Cathepsin B (Homo sapiens) (UniProt P07858); assay: Inhibition of CTSB
Outline: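 Cathepsin B was assayed at 37 °C using Z-RR-AMC substrate in 352 mM KH2PO4 (pH 6), 48 mM NaHPO4, 1 mM EDTA and 1 mM DTT.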

[2] = target: T1, Calpain-1 catalytic subunit (Homo sapiens) (UniProt P07384); assay: Inhibition of calpain 1
T1 sequence (whole entry): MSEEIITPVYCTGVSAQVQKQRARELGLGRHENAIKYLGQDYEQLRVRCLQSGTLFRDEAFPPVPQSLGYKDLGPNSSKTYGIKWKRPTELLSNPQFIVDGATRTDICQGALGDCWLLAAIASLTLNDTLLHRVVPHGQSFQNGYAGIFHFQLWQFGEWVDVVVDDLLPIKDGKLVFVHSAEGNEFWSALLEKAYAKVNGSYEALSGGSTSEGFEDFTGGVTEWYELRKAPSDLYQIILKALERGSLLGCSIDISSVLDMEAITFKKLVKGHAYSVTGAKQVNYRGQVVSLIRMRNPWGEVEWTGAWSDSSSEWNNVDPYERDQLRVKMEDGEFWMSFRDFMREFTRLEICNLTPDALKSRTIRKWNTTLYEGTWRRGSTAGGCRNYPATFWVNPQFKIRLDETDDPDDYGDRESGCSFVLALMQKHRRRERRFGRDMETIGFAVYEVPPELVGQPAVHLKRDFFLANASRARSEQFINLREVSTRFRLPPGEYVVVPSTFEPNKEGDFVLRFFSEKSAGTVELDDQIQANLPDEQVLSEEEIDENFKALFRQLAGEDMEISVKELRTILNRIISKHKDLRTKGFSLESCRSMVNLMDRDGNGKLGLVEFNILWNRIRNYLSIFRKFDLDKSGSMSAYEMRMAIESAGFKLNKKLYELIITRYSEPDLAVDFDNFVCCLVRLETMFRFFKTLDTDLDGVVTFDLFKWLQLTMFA
Outline: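 Purified calpain I was assayed at 37 °C with Suc-LLVY-AMC substrate in 50 mM Tris–HCl (pH 7.2), 10 mM DTT and 2 mM CaCl2.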

[3] = (§1) Inhibition of chymotrypsin-like activity of rabbit 20S proteasome; parameters: species or system Oryctolagus cuniculus
Outline: (§2)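 Rabbit 20S proteasome was run at 37 °C, pH 7.5, for 45 min, with and without compound (0.1–200 µM). Fluorogenic substrates were Suc-LLVY-AMC for chymotrypsin-like activity and Z-LLE-βNA for post-acid activity. Buffer was 20 mM Tris, 1 mM DTT, 10% glycerol and 0.02% (w/v) SDS. IC50 or % inhibition at 100 µM is the mean of three experiments.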

[4] = (§3) Inhibition of post-acid activity of rabbit 20S proteasome; parameters: species or system Oryctolagus cuniculus; outline: as §2
Oryctolagus cuniculus [5] = species: Oryctolagus cuniculus; assay: Inhibition of trypsin-like activity of rabbit 20S proteasome at 100 uM
Outline: (§4)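 Trypsin-like activity of rabbit 20S proteasome was followed by Boc-LRR-AMC hydrolysis over 45 min at 37 °C, with and without compound (0.1–200 µM). Buffer was pH 7.5 20 mM Tris, 1 mM DTT and 10% glycerol, with no SDS. Values are IC50 or % inhibition at 100 µM, as means of three experiments.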

Oryctolagus cuniculus [6] = species: Oryctolagus cuniculus; assay: as §3; outline: as §2
Oryctolagus cuniculus [7] = species: Oryctolagus cuniculus; assay: (§5) Inhibition of trypsin-like activity of rabbit 20S proteasome; outline: as §4
Oryctolagus cuniculus [8] = species: Oryctolagus cuniculus; assay: as §1; outline: as §2
HeLa = assay: Inhibition of chymotrypsin-like activity of 20S proteasome in human HeLa cells at 50 uM after 1.5 hrs by chemiluminescent assay
[9] = as §5; parameters: species or system Oryctolagus cuniculus; outline: as §4

Compound	Activity [1]	Activity [2]	IC50 [3] [µM]	IC50 [4] [µM]	inhibition (Oryctolagus cuniculus [5]) [%]	Activity (Oryctolagus cuniculus [6])	Activity (Oryctolagus cuniculus [7])	Activity (Oryctolagus cuniculus [8])	inhibition (HeLa) [%]	IC50 [9] [µM]
COC(=O)[C@H](Cc1ccccc1)NC(=O)CC(NNC(=O)[C@H](CCCCN)NC(=O)OC(C)(C)C)C(F)(F)F (mixture of isomers)	inactive	inactive	32	6	30	–	–	–	–	–
COC(=O)[C@H](Cc1ccccc1)NC(=O)CC(NNC(=O)Cc1cccc(Oc2ccccc2)c1)C(F)(F)F (mixture of isomers)	–	–	–	–	–	inactive	inactive	–	–	–
COC(=O)[C@H](Cc1ccccc1)NC(=O)CC(NNC(=O)[C@H](CCCCNC(=O)OCc1ccccc1)NC(=O)OC(C)(C)C)C(F)(F)F (mixture of isomers)	–	–	–	–	–	inactive	–	inactive	–	–
COC(=O)[C@H](Cc1ccccc1)NC(=O)CC(NNC(=O)[C@H](Cc1ccc(OC)c(OC)c1)NC(=O)Cc1cccc(Oc2ccccc2)c1)C(F)(F)F (mixture of isomers)	–	–	85	72	–	–	–	–	–	–
COC(=O)[C@H](Cc1ccccc1)NC(=O)CC(NNC(=O)[C@H](CCCCN)NC(=O)Cc1cccc(Oc2ccccc2)c1)C(F)(F)F (mixture of isomers)	inactive	inactive	1.6	2.7	–	–	–	–	20	8.4
COC(=O)[C@H](Cc1ccccc1)NC(=O)CC(NNC(=O)[C@@H](N)CCCCNC(=O)OCc1ccccc1)C(F)(F)F (mixture of isomers)	inactive	inactive	5.9	–	–	inactive	–	–	–	4.4
COC(=O)[C@H](Cc1ccccc1)NC(=O)CC(NNC(=O)[C@H](CCCCNC(=O)OCc1ccccc1)NC(=O)Cc1cccc(Oc2ccccc2)c1)C(F)(F)F (mixture of isomers)	–	–	–	200	–	–	inactive	inactive	–	–
